Test results reported in ChEMBL document CHEMBL1777788, “Synthesis and in vitro antimicrobial activities of new (cyano-NNO-azoxy)pyrazole derivatives” (2011).
Values after ≈ are worked out from the molar mass of the structure shown.

Experiments:
[1] = system: Cryptococcus deneoformans; assay: Antimicrobial activity against Cryptococcus neoformans var. neoformans isolate 30 after 48 hrs by microdilution broth method; type: functional; details: isolate 30, 48 h
Outline: (§1)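 Yeasts were grown overnight on Sabouraud dextrose agar at 35°C, suspended in water, and adjusted at 530 nm to McFarland 0.5 (approximately 1-5 x 10^6 CFU/ml). They were then diluted 1:100 and 1:20 in RPMI 1640 with 0.165 M MOPS and 2% glucose. Compound in DMSO was tested at ten concentrations, 0.25–256 mg/L, with incubation at 35°C. At 48 h, MIC was read spectrophotometrically as 50% turbidity reduction versus growth control.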

Nakaseomyces glabratus [2] = assay: Antimicrobial activity against Candida glabrata isolate 49 after 48 hrs by microdilution broth method; type: functional; outline: as §1
Candida tropicalis [3] = assay: Antimicrobial activity against Candida tropicalis isolate 11 after 48 hrs by microdilution broth method; type: functional; details: isolate 11, 48 h; outline: as §1
Candida parapsilosis [4] = assay: Antimicrobial activity against Candida parapsilosis isolate 26 after 48 hrs by microdilution broth method; type: functional; details: Lodderomyces parapsilosis, isolate 26, 48 h; outline: as §1
[5] = system: Cryptococcus deneoformans; assay: Antimicrobial activity against Cryptococcus neoformans var. neoformans isolate 25 after 48 hrs by microdilution broth method; type: functional; details: isolate 25, 48 h; outline: as §1
Nakaseomyces glabratus [6] = assay: Antimicrobial activity against Candida glabrata isolate 46 after 48 hrs by microdilution broth method; type: functional; outline: as §1
[7] = system: Cryptococcus deneoformans; assay: Antimicrobial activity against Cryptococcus neoformans var. neoformans isolate 27 after 48 hrs by microdilution broth method; type: functional; details: isolate 27, 48 h; outline: as §1
Candida tropicalis [8] = assay: Antimicrobial activity against Candida tropicalis isolate 15 after 48 hrs by microdilution broth method; type: functional; details: isolate 15, 48 h; outline: as §1
Candida albicans [9] = assay: Antimicrobial activity against Candida albicans isolate 47 after 48 hrs by microdilution broth method; type: functional; details: isolate 47, 48 h; outline: as §1
Nakaseomyces glabratus [10] = assay: Antimicrobial activity against Candida glabrata isolate 32 after 48 hrs by microdilution broth method; type: functional; details: isolate 32, 48 h; outline: as §1
Candida parapsilosis [11] = assay: Antimicrobial activity against Candida parapsilosis isolate 44 after 48 hrs by microdilution broth method; type: functional; details: Lodderomyces parapsilosis, isolate 44, 48 h; outline: as §1
Candida tropicalis [12] = assay: Antimicrobial activity against Candida tropicalis isolate 22 after 48 hrs by microdilution broth method; type: functional; details: isolate 22, 48 h; outline: as §1
Candida parapsilosis [13] = assay: Antimicrobial activity against Candida parapsilosis ATCC 22019 after 48 hrs by microdilution broth method; type: functional; details: Lodderomyces parapsilosis, ATCC 22019, 48 h; outline: as §1
Candida tropicalis [14] = assay: Antimicrobial activity against Candida tropicalis isolate 33 after 48 hrs by microdilution broth method; type: functional; details: isolate 33, 48 h; outline: as §1
[15] = system: Cryptococcus deneoformans; assay: Antimicrobial activity against Cryptococcus neoformans var. neoformans isolate 14 after 48 hrs by microdilution broth method; type: functional; details: isolate 14, 48 h; outline: as §1
Candida albicans [16] = assay: Antimicrobial activity against Candida albicans isolate 41 after 48 hrs by microdilution broth method; type: functional; details: isolate 41, 48 h; outline: as §1
Candida albicans [17] = assay: Antimicrobial activity against Candida albicans isolate 31 after 48 hrs by microdilution broth method; type: functional; details: isolate 31, 48 h; outline: as §1
Pichia kudriavzevii [18] = assay: Antimicrobial activity against Candida krusei isolate 31 after 48 hrs by microdilution broth method; type: functional; details: isolate 31, 48 h; outline: as §1
Candida albicans [19] = assay: Antimicrobial activity against Candida albicans ATCC 90028 after 48 hrs by microdilution broth method; type: functional; details: ATCC 90028, 48 h
Outline: (§2)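 Yeasts grown overnight on Sabouraud dextrose agar at 35°C, suspended in sterile water, and adjusted to McFarland 0.5 at 530 nm (about 1-5 x 10^6 CFU/ml), then diluted 1:100 and 1:20 in RPMI 1640 with 0.165 M MOPS and 2% glucose. Compound in DMSO tested at ten concentrations, 0.25-256 mg/L, at 35°C. MIC read spectrophotometrically at 48 h as 50% turbidity reduction versus growth control.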

Candida parapsilosis [20] = assay: Antimicrobial activity against Candida parapsilosis isolate 19 after 48 hrs by microdilution broth method; type: functional; details: Lodderomyces parapsilosis, isolate 19, 48 h; outline: as §1
Candida albicans [21] = assay: Antimicrobial activity against Candida albicans isolate 48 after 48 hrs by microdilution broth method; type: functional; details: isolate 48, 48 h; outline: as §1
Candida parapsilosis [22] = assay: Antimicrobial activity against Candida parapsilosis isolate 39 after 48 hrs by microdilution broth method; type: functional; details: Lodderomyces parapsilosis, isolate 39, 48 h; outline: as §2
Proteus mirabilis = assay: Antimicrobial activity against Proteus mirabilis isolate after 24 hrs by microdilution broth method
Escherichia coli = assay: Antimicrobial activity against Escherichia coli isolate after 24 hrs by microdilution broth method
Pseudomonas aeruginosa [23] = assay: Antimicrobial activity against Pseudomonas aeruginosa isolate 2 after 24 hrs by microdilution broth method; details: isolate 2, 24 h
Pichia kudriavzevii [24] = assay: Antimicrobial activity against Candida krusei isolate 48 after 48 hrs by microdilution broth method; type: functional
Nakaseomyces glabratus [25] = assay: Antimicrobial activity against Candida glabrata isolate 30 after 48 hrs by microdilution broth method; type: functional; outline: as §1
Pichia kudriavzevii [26] = assay: Antimicrobial activity against Candida krusei ATCC 6258 after 48 hrs by microdilution broth method; type: functional; details: ATCC 6258, 48 h
Pichia kudriavzevii [27] = assay: Antimicrobial activity against Candida krusei isolate 43 after 48 hrs by microdilution broth method; type: functional
Staphylococcus aureus = assay: Antimicrobial activity against methicillin-susceptible Staphylococcus aureus isolate after 24 hrs by microdilution broth method
Pseudomonas aeruginosa [28] = assay: Antimicrobial activity against Pseudomonas aeruginosa isolate 1 after 24 hrs by microdilution broth method; details: isolate 1, 24 h

SMILES	MIC [1] [µg/mL]	MIC (Nakaseomyces glabratus [2]) [µg/mL]	MIC (Candida tropicalis [3]) [µg/mL]	MIC (Candida parapsilosis [4]) [µg/mL]	MIC [5] [µg/mL]	MIC (Nakaseomyces glabratus [6]) [µg/mL]	MIC [7] [µg/mL]	MIC (Candida tropicalis [8]) [µg/mL]	MIC (Candida albicans [9]) [µg/mL]	MIC (Nakaseomyces glabratus [10]) [µg/mL]	MIC (Candida parapsilosis [11]) [µg/mL]	MIC (Candida tropicalis [12]) [µg/mL]	MIC (Candida parapsilosis [13]) [µg/mL]	MIC (Candida tropicalis [14]) [µg/mL]	MIC [15] [µg/mL]	MIC (Candida albicans [16]) [µg/mL]	MIC (Candida albicans [17]) [µg/mL]	MIC (Pichia kudriavzevii [18]) [µg/mL]	MIC (Candida parapsilosis [20]) [µg/mL]	MIC (Candida albicans [21]) [µg/mL]	further results
C[C@@H]1[C@H](O)[C@@H](C)/C=C/C=C/C=C/C=C/C=C/C=C/C=C/[C@H](O[C@@H]2O[C@H](C)[C@@H](O)[C@H](N)[C@@H]2O)C[C@@H]2O[C@](O)(C[C@@H](O)C[C@@H](O)[C@H](O)CC[C@@H](O)C[C@@H](O)CC(=O)O[C@H]1C)C[C@H](O)[C@H]2C(=O)O [AMPHOTERICIN B]	0.5 (≈ 0.541 µM)	0.5 (≈ 0.541 µM)	1 (≈ 1.08 µM)	0.5 (≈ 0.541 µM)	0.5 (≈ 0.541 µM)	1 (≈ 1.08 µM)	0.12 (≈ 0.13 µM)	1 (≈ 1.08 µM)	1 (≈ 1.08 µM)	0.5 (≈ 0.541 µM)	0.5 (≈ 0.541 µM)	0.5 (≈ 0.541 µM)	1 (≈ 1.08 µM)	1 (≈ 1.08 µM)	0.25 (≈ 0.271 µM)	0.5 (≈ 0.541 µM)	0.5 (≈ 0.541 µM)	0.5 (≈ 0.541 µM)	0.5 (≈ 0.541 µM)	0.5 (≈ 0.541 µM)	MIC (Candida albicans [19]): 0.5 µg/mL (≈ 0.541 µM); MIC (Candida parapsilosis [22]): 0.5 µg/mL (≈ 0.541 µM)
Cc1nn(C)c(C)c1/[N+]([O-])=N/C#N	32 (≈ 179 µM)	64 (≈ 357 µM)	128 (≈ 714 µM)	64 (≈ 357 µM)	32 (≈ 179 µM)	64 (≈ 357 µM)	32 (≈ 179 µM)		32 (≈ 179 µM)	16 (≈ 89.3 µM)	64 (≈ 357 µM)	64 (≈ 357 µM)	32 (≈ 179 µM)	64 (≈ 357 µM)	32 (≈ 179 µM)	32 (≈ 179 µM)	32 (≈ 179 µM)	32 (≈ 179 µM)	64 (≈ 357 µM)	32 (≈ 179 µM)	MIC (Proteus mirabilis): > 128 µg/mL; MIC (Escherichia coli): > 128 µg/mL; MIC (Pseudomonas aeruginosa [23]): > 128 µg/mL; MIC (Pichia kudriavzevii [24]): 32 µg/mL (≈ 179 µM); MIC (Nakaseomyces glabratus [25]): 64 µg/mL (≈ 357 µM); MIC (Pichia kudriavzevii [26]): 16 µg/mL (≈ 89.3 µM); MIC (Pichia kudriavzevii [27]): 32 µg/mL (≈ 179 µM); MIC (Staphylococcus aureus): > 128 µg/mL; MIC (Pseudomonas aeruginosa [28]): > 128 µg/mL
CC[C@@H]([C@H](C)O)n1ncn(-c2ccc(N3CCN(c4ccc(OC[C@@H]5CO[C@@](Cn6cncn6)(c6ccc(F)cc6F)C5)cc4)CC3)cc2)c1=O [POSACONAZOLE]	0.12 (≈ 0.171 µM)	0.25 (≈ 0.357 µM)	0.12 (≈ 0.171 µM)	0.03 (≈ 0.0428 µM)	0.06 (≈ 0.0856 µM)	1 (≈ 1.43 µM)	0.06 (≈ 0.0856 µM)	0.25 (≈ 0.357 µM)	0.016 (≈ 0.0228 µM)	> 8	0.03 (≈ 0.0428 µM)	0.25 (≈ 0.357 µM)	0.12 (≈ 0.171 µM)	0.12 (≈ 0.171 µM)	0.03 (≈ 0.0428 µM)	0.016 (≈ 0.0228 µM)	0.008 (≈ 0.0114 µM)	0.25 (≈ 0.357 µM)	0.03 (≈ 0.0428 µM)	0.008 (≈ 0.0114 µM)	MIC (Pichia kudriavzevii [24]): 0.25 µg/mL (≈ 0.357 µM); MIC (Nakaseomyces glabratus [25]): 0.5 µg/mL (≈ 0.713 µM); MIC (Pichia kudriavzevii [26]): 0.25 µg/mL (≈ 0.357 µM); MIC (Pichia kudriavzevii [27]): 0.5 µg/mL (≈ 0.713 µM); MIC (Candida albicans [19]): 0.008 µg/mL (≈ 0.0114 µM); MIC (Candida parapsilosis [22]): 0.06 µg/mL (≈ 0.0856 µM)
C[C@@H](c1ncncc1F)[C@](O)(Cn1cncn1)c1ccc(F)cc1F [VORICONAZOLE]	0.016 (≈ 0.0458 µM)	0.12 (≈ 0.344 µM)	0.12 (≈ 0.344 µM)	< 0.008	0.016 (≈ 0.0458 µM)	0.25 (≈ 0.716 µM)	0.016 (≈ 0.0458 µM)	0.06 (≈ 0.172 µM)	0.008 (≈ 0.0229 µM)	4 (≈ 11.5 µM)	0.016 (≈ 0.0458 µM)	0.06 (≈ 0.172 µM)	0.06 (≈ 0.172 µM)	< 0.008	< 0.008	< 0.008	< 0.008	0.12 (≈ 0.344 µM)	0.008 (≈ 0.0229 µM)	< 0.008	MIC (Pichia kudriavzevii [24]): 0.25 µg/mL (≈ 0.716 µM); MIC (Nakaseomyces glabratus [25]): 0.25 µg/mL (≈ 0.716 µM); MIC (Pichia kudriavzevii [26]): 0.25 µg/mL (≈ 0.716 µM); MIC (Pichia kudriavzevii [27]): 0.5 µg/mL (≈ 1.43 µM); MIC (Candida albicans [19]): 0.008 µg/mL (≈ 0.0229 µM); MIC (Candida parapsilosis [22]): 0.016 µg/mL (≈ 0.0458 µM)
OC(Cn1cncn1)(Cn1cncn1)c1ccc(F)cc1F [FLUCONAZOLE]	4 (≈ 13.1 µM)		1 (≈ 3.27 µM)	1 (≈ 3.27 µM)	2 (≈ 6.53 µM)	16 (≈ 52.2 µM)	2 (≈ 6.53 µM)	1 (≈ 3.27 µM)	0.25 (≈ 0.816 µM)	> 256	2 (≈ 6.53 µM)	2 (≈ 6.53 µM)	2 (≈ 6.53 µM)	1 (≈ 3.27 µM)	0.5 (≈ 1.63 µM)	0.12 (≈ 0.392 µM)	0.25 (≈ 0.816 µM)	32 (≈ 104 µM)	1 (≈ 3.27 µM)	0.12 (≈ 0.392 µM)	MIC (Pichia kudriavzevii [24]): 32 µg/mL (≈ 104 µM); MIC (Pichia kudriavzevii [26]): 32 µg/mL (≈ 104 µM); MIC (Pichia kudriavzevii [27]): 64 µg/mL (≈ 209 µM); MIC (Candida albicans [19]): 0.12 µg/mL (≈ 0.392 µM); MIC (Candida parapsilosis [22]): 1 µg/mL (≈ 3.27 µM)
